Assay [1] is described as follows: Inhibition of HIV NL43 recombinant reverse transcriptase by scintillation proximity assay. Further details: species or system Human immunodeficiency virus. An outline of the steps:
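Purified recombinant wild-type RT (NL_43) polymerase activity measured as 3H-dNTP incorporation, using a 500 nt heteropolymeric RNA template with biotinylated DNA primer. Read by scintillation proximity assay.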
On the technique in general: Scintillation proximity formats need no separation of bound from free tracer.

Assay [2] concerns the target Human immunodeficiency virus type 1 reverse transcriptase (Human immunodeficiency virus 1, UniProt Q72547, K103N). The experiment in a line: Inhibition of HIV NL43 recombinant reverse transcriptase K103N mutant by scintillation proximity assay.
Assay [3] relates to Human immunodeficiency virus. Briefly: Antiviral activity against HIV 3B in MT4 cells assessed as inhibition of replication after 3 days in presence of 10% fetal bovine serum. It counts as functional. The note with it: Human immunodeficiency virus 1, 3B, MT4, 72 h; read-out: CIC95. An outline of the steps:
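MT4 cells infected overnight with wild-type H9IIIB virus (moi 0.01) without compound, washed, then cultured 3 days across a compound concentration range in 10% FBS. Replication read as p24 in culture supernatants. CIC95 = lowest concentration inhibiting replication by ≥95%.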

In assay [4] the target is Human immunodeficiency virus type 1 reverse transcriptase (Human immunodeficiency virus 1, UniProt Q72547, Y181C). Briefly: Inhibition of HIV HXB2 recombinant reverse transcriptase Y181C mutant by scintillation proximity assay.

Here are results for 34 molecules from ChEMBL document CHEMBL1140821, “Novel indole-3-sulfonamides as potent HIV non-nucleoside reverse transcriptase inhibitors (NNRTIs)” (Bioorg Med Chem Lett, 2008).

Structures are written as SMILES. Where only a bound is given, the exact number is not on record here.

The IC50 is the concentration that inhibits the measured activity by half. `O=C(NCc1c(F)cccc1Cl)c1[nH]c2ccc(Br)cc2c1S(=O)(=O)N1CCCC1`: the IC50 in assay [1] amounted to 3.8 nM; in assay [2] it was 20 nM; in assay [4] it was 16 nM. The IC95 in assay [3] came out at 25 nM.

`O=C(NCc1ccccc1O)c1[nH]c2ccc(Br)cc2c1S(=O)(=O)N1CCCC1`: the IC50 in assay [1] is 2.4 nM; in assay [2] it was 31 nM; in assay [4], 9.4 nM. In addition, the IC95 in assay [3] was found to be 23 nM.

For the molecule `O=C(NCc1ccn[nH]1)c1[nH]c2ccc(Br)cc2c1S(=O)(=O)N1CCCC1`, the IC50 was 2.5 nM in assay [1], 260 nM in assay [2] and 829 nM in assay [4]. The IC95 in assay [3] was under 7.8 nM.

`O=C(NCc1ccncc1)c1[nH]c2ccc(Br)cc2c1S(=O)(=O)N1CCCC1`: the IC50 stood at 14 nM in assay [1], 170 nM in assay [2] and 6.3 nM in assay [4]. Also, the IC95 in assay [3] is under 7.8 nM.

As to `O=C(NCc1cncs1)c1[nH]c2ccc(Br)cc2c1S(=O)(=O)N1CCCC1`, the IC50 in assay [1] is 6.2 nM; in assay [2], 93 nM; in assay [4], 6 nM. The IC95 in assay [3] was determined as 16 nM.

`Cc1cnc(-c2[nH]c3ccc(Br)cc3c2S(=O)(=O)N2CCCC2)[nH]1`: the IC50 is 3.1 nM in assay [1], 42 nM in assay [2] and 25 nM in assay [4]. Besides, in assay [3], the IC95 is under 7.8 nM.

For `CCC(O)c1cnc(-c2[nH]c3ccc(Br)cc3c2S(=O)(=O)N2CCCC2)[nH]1` (centres undefined), the IC50 in assay [1] was 8.8 nM; in assay [2] it was 62 nM; in assay [4] it was 2600 nM. Further, in assay [3], the IC95 stood at 50 nM.

Turning to `N#Cc1ccc2[nH]c(C(N)=O)c(S(=O)(=O)N3CCCC3)c2c1`, the figures for the IC50 in assay [1], in assay [2] and in assay [4] were 9.1 nM, 2300 nM and over 10000 nM, respectively. Moreover, in assay [3], the IC95 was 16 nM.

As to `NC(=O)c1[nH]c2ccc(-c3cccnc3)cc2c1S(=O)(=O)N1CCCC1`, the IC50 in assay [1] was 2200 nM. The IC95 in assay [3] was 310 nM.

As for `CCC(OC)c1cnc(-c2[nH]c3ccc(Br)cc3c2S(=O)(=O)N2CCCC2)[nH]1` (centres undefined), the IC50 in assay [1] was 16 nM; in assay [2], 110 nM; in assay [4], 240 nM. The IC95 in assay [3] is 100 nM.

For `O=S(=O)(c1c(-c2ncc(-c3ccccc3)[nH]2)[nH]c2ccc(Br)cc12)N1CCCC1`, the IC50 is 11 nM in assay [1], 150 nM in assay [2] and over 9100 nM in assay [4]. In assay [3], the IC95 worked out at 67 nM.

Consider `O=S(=O)(c1c(-c2nc3ccccc3[nH]2)[nH]c2ccc(Br)cc12)N1CCCC1`, for which the IC50 amounted to 6.9 nM in assay [1], 280 nM in assay [2] and 38 nM in assay [4]. Besides, the IC95 in assay [3] is 78 nM.

Regarding `COc1ccc2nc(-c3[nH]c4ccc(Br)cc4c3S(=O)(=O)N3CCCC3)[nH]c2c1`, the IC50 turned out to be 45 nM in assay [1], 150 nM in assay [2] and 5100 nM in assay [4]. The IC95 in assay [3] came to 400 nM.

Take `O=S(=O)(c1c(-c2nc3ccc(F)cc3[nH]2)[nH]c2ccc(Br)cc12)N1CCCC1`: the IC50 in assay [1] turned out to be 15 nM; in assay [2], 220 nM; in assay [4], 5300 nM. Further, in assay [3], the IC95 was 280 nM.

With `Cc1cnc(-c2[nH]c3ccc(Cl)cc3c2S(=O)(=O)c2ccccc2)[nH]1`, the IC50 in assay [1] was determined as 5 nM. The IC95 in assay [3] was 12 nM.

Take `NC(=O)c1[nH]c2ccc(Br)cc2c1S(=O)(=O)NC1CCCCC1`: in assay [1], the IC50 was found to be 14 nM. Further, the IC95 in assay [3] was found to be 125 nM.

Regarding `NC(=O)c1[nH]c2ccc(Br)cc2c1S(=O)(=O)N1CCCC1`, the IC50 in assay [2] was 10000 nM; in assay [4], 120 nM. For the same molecule, the IC95 in assay [3] is under 7.8 nM.

Consider `NC(=O)c1[nH]c2ccc(Br)cc2c1S(=O)(=O)N1CCCCC1`, for which the IC50 in assay [1] worked out at 5.7 nM. The IC95 in assay [3] is 16 nM.

On to `NC(=O)c1[nH]c2ccc(C3CC3)cc2c1S(=O)(=O)N1CCCC1`, for which the IC50 in assay [1] is 940 nM. The IC95 in assay [3] came out at 160 nM.

On to `NC(=O)c1[nH]c2ccc(Br)cc2c1S(=O)(=O)N1CCC(F)(F)CC1`, for which the IC50 in assay [1] came to 4.5 nM. Further, in assay [3], the IC95 came to 410 nM.

Consider `CCCNS(=O)(=O)c1c(C(N)=O)[nH]c2ccc(Br)cc12`, for which the IC50 in assay [1] came to 19 nM. Besides, in assay [3], the IC95 was found to be 160 nM.

As to `NC(=O)c1[nH]c2ccc(Br)cc2c1S(=O)(=O)NC1CCCC1`, the IC50 in assay [1] came out at 18 nM. Moreover, the IC95 in assay [3] was 125 nM.

Consider `O=C(NCCO)c1[nH]c2ccc(Br)cc2c1S(=O)(=O)N1CCCC1`, for which the IC50 in assay [1] is 15 nM; in assay [2], 2800 nM; in assay [4] it was 6.9 nM. In addition, in assay [3], the IC95 is 625 nM.

Consider `O=S(=O)(c1c(-c2nc3cccnc3[nH]2)[nH]c2ccc(Br)cc12)N1CCCC1`, for which the results for the IC50 in assay [1], in assay [2] and in assay [4] were 40 nM, 370 nM and 5000 nM, respectively. The IC95 in assay [3] was 82 nM.

On to `NC(=O)c1[nH]c2ccc(Br)cc2c1S(=O)(=O)NC1CCC1`, for which, in assay [1], the IC50 is 0.5 nM. Further, the IC95 in assay [3] came out at 125 nM.

`O=S(=O)(c1c(-c2nc3cccc(O)c3[nH]2)[nH]c2ccc(Br)cc12)N1CCCC1`: the figures for the IC50 in assay [1], in assay [2] and in assay [4] were 10 nM, 48 nM and 810 nM, respectively. In addition, the IC95 in assay [3] was found to be 82 nM.

Consider `NC(=O)c1[nH]c2ccc(C#CC3CC3)cc2c1S(=O)(=O)N1CCCC1`, for which the IC50 in assay [1] was 430 nM. The IC95 in assay [3] amounted to 630 nM.

Take `NC(=O)c1[nH]c2ccc(Cc3ccc(Cl)cn3)cc2c1S(=O)(=O)N1CCCC1`: the IC50 in assay [1] is 59 nM; in assay [2] it was 8200 nM; in assay [4], over 10000 nM.

For the molecule `NC(=O)c1[nH]c2ccc(Br)cc2c1S(=O)(=O)NC1CCC(F)(F)C1` (centres undefined), the IC50 in assay [1] was determined as 0.2 nM. For the same molecule, the IC95 in assay [3] worked out at 140 nM.

With `NC(=O)c1[nH]c2ccc(Cl)cc2c1S(=O)(=O)N1CCCC1`, the IC50 worked out at 3.9 nM in assay [1], 1960 nM in assay [2] and 48 nM in assay [4]. Further, in assay [3], the IC95 was under 7.8 nM.

Take `O=C(NCc1nccs1)c1[nH]c2ccc(Br)cc2c1S(=O)(=O)N1CCCC1`: the IC50 was 2.8 nM in assay [1], 280 nM in assay [2] and 200 nM in assay [4]. The IC95 in assay [3] is under 7.8 nM.

Turning to `O=C(NCc1ccnc2ccccc12)c1[nH]c2ccc(Br)cc2c1S(=O)(=O)N1CCCC1`, the IC50 in assay [1] stood at 3.1 nM; in assay [2], 25 nM; in assay [4], 63 nM. Also, the IC95 in assay [3] was 82 nM.

On to `NC(=O)c1[nH]c2ccc(-c3ccccc3)cc2c1S(=O)(=O)N1CCCC1`, for which the concentration for half-maximal inhibition (IC50) in assay [1] was found to be 550 nM. The IC95 in assay [3] stood at 1300 nM.

For `NC(=O)c1[nH]c2ccc(Cl)cc2c1S(=O)(=O)c1ccccc1` [L-737126], the results for the IC50 in assay [1], in assay [2] and in assay [4] were 3 nM, 116 nM and 71 nM, respectively.
